Each structure is given as a SMILES string. ≈ marks a conversion by molar mass, not a printed value. Calls of active or inactive are those of the source. No cut-off for these calls is given here. Where only a bound is given, the exact number is not on record here.

This note sets out measurements from ChEMBL document CHEMBL3751721, “Development of acridine derivatives as selective Mycobacterium tuberculosis DNA gyrase inhibitors” (Bioorg Med Chem, 2016).

For one data set, the system named is Escherichia coli. Nature of the data set: Inhibition of Escherichia coli DNA gyrase assessed as inhibition of DNA supercoiling.
Data set [1] has as its system Mycobacterium tuberculosis. Nature of the data set: Antimicrobial activity against Mycobacterium tuberculosis H37Rv ATCC 27294 after 28 days by alamar blue assay. As to conditions: H37Rv ATCC 27294, 672 h. The format is functional. (In general: Resazurin is reduced to fluorescent resorufin, in cell work by metabolically active cells.)
For data set [2], the target named is DNA gyrase subunit B (Mycobacterium smegmatis) (UniProt P0C559). Nature of the data set: Inhibition of Mycobacterium smegmatis GyrB by ATPase assay. The conditions noted are these: Mycolicibacterium smegmatis.
DNA gyrase subunit B (Mycobacterium smegmatis), sequence (P0C559 2-675 limits assumed): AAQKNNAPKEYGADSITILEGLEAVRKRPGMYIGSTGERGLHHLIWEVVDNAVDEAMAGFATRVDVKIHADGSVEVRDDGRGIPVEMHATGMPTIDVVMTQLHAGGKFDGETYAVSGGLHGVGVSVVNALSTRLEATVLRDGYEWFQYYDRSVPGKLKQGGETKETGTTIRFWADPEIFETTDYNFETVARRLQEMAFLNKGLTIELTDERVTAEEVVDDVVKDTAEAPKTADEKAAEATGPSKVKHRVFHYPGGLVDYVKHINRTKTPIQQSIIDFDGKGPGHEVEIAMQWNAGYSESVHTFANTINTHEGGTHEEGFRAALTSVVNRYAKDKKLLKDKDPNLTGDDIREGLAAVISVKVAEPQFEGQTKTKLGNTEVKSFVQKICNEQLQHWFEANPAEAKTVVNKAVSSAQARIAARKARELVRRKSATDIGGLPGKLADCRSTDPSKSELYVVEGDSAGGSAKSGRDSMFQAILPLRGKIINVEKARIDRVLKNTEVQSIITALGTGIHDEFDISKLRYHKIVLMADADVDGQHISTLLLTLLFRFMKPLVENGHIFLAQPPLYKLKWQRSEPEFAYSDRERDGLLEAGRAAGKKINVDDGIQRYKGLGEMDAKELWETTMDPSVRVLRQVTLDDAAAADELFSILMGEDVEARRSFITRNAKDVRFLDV
In data set [3] the test system is Mycobacterium tuberculosis. Nature of the data set: Inhibition of Mycobacterium tuberculosis DNA topoisomerase 1 assessed as DNA relaxation at 50 uM.
In data set [4] the target is DNA gyrase (Staphylococcus aureus) (UniProt P0A0K8+P20831). Nature of the data set: Inhibition of Staphylococcus aureus DNA gyrase assessed as inhibition of DNA supercoiling. The class given is protein-complex assay.
DNA gyrase (Staphylococcus aureus), sequence (P0A0K8 2-644 limits assumed): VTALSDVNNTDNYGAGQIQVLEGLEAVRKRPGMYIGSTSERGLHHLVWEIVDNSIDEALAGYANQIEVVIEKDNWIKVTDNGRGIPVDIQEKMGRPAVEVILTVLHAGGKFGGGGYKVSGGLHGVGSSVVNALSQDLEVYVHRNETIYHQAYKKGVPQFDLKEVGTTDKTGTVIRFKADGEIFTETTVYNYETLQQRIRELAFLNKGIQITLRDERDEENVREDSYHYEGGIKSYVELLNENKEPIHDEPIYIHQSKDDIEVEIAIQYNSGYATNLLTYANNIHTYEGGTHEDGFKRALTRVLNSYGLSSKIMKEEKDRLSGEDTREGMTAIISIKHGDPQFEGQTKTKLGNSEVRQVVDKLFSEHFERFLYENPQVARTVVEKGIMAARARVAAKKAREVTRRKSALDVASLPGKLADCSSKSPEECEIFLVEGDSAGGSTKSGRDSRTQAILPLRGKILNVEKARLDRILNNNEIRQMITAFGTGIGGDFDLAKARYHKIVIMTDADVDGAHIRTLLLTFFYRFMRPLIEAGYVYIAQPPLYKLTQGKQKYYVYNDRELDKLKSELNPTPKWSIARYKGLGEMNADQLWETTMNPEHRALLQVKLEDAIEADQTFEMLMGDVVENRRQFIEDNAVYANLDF
DNA gyrase (Staphylococcus aureus), sequence (P20831 whole entry partner): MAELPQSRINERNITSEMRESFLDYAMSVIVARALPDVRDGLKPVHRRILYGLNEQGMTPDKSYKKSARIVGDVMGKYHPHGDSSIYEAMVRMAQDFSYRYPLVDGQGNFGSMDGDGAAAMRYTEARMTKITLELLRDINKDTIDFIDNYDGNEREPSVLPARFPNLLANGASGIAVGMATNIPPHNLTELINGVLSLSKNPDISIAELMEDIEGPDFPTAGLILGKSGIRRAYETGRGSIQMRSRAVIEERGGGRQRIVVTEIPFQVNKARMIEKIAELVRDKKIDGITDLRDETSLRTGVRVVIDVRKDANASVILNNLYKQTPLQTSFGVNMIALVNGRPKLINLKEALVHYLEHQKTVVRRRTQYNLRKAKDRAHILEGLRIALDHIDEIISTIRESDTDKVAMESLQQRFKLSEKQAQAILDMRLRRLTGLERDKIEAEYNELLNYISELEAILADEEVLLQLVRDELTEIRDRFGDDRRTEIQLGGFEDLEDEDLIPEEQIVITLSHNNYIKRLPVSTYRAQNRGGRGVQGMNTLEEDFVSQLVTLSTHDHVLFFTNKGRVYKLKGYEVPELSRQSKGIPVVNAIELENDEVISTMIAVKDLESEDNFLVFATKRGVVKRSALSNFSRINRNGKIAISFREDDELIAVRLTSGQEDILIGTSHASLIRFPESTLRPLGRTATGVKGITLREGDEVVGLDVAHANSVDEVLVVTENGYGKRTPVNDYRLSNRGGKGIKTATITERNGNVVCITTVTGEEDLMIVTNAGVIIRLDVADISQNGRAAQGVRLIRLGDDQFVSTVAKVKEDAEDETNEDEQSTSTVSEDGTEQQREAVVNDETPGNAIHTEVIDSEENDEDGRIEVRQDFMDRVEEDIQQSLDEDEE
The target of data set [5] is DNA gyrase subunit A/DNA gyrase subunit B (Mycobacterium tuberculosis (strain ATCC 25618 / H37Rv), UniProt P9WG45+P9WG47). Nature of the data set: Inhibition of Mycobacterium tuberculosis DNA gyrase assessed as inhibition of DNA supercoiling after 30 mins by electrophoresis.
DNA gyrase subunit A/DNA gyrase subunit B, sequence (P9WG45 whole entry): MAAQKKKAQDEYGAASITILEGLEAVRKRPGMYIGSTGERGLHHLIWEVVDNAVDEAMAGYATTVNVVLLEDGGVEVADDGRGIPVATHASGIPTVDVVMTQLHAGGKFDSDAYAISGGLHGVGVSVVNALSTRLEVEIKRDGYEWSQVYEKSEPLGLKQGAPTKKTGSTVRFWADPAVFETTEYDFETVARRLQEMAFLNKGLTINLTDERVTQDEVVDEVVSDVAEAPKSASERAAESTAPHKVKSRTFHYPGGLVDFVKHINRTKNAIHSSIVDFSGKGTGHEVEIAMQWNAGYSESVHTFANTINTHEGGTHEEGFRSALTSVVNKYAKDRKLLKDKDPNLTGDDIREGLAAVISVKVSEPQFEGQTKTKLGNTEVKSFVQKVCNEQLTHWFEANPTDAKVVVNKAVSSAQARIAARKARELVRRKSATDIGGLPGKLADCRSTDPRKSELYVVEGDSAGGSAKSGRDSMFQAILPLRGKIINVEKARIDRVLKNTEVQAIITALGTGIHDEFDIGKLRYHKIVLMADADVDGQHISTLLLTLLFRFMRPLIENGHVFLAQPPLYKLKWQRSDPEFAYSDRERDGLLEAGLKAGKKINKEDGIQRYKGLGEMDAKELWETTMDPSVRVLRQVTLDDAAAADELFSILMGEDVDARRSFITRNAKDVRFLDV
DNA gyrase subunit A/DNA gyrase subunit B, sequence (P9WG47 whole entry): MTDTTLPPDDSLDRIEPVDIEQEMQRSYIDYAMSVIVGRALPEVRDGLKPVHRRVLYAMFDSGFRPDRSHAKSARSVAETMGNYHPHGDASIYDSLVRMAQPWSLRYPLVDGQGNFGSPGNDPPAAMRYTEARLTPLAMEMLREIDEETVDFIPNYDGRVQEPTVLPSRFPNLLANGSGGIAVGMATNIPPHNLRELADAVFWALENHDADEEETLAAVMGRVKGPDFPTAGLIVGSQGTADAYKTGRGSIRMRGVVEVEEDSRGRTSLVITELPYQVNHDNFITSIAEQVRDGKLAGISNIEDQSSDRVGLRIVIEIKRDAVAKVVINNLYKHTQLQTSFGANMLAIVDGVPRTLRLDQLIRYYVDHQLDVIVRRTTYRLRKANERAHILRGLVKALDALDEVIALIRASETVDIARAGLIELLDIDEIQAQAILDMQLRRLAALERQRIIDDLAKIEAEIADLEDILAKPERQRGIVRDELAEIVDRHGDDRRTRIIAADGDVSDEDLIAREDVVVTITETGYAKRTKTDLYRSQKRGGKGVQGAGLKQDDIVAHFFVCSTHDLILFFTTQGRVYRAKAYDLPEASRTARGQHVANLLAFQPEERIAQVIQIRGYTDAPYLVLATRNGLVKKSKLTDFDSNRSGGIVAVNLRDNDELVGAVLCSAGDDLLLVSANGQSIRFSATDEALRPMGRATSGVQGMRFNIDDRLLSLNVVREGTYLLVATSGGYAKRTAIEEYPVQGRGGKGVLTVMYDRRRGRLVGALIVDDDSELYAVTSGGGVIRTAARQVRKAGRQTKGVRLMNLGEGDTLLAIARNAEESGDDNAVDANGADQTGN
For data set [6], the target named is DNA gyrase (Pseudomonas aeruginosa) (UniProt P48372+Q9I7C2). Nature of the data set: Inhibition of Pseudomonas aeruginosa DNA gyrase assessed as inhibition of DNA supercoiling. The format is protein-complex assay.
A short description of data set [7]: Cytotoxicity against mouse RAW264.7 cells assessed as inhibition of cell growth at 50 uM after 72 hrs by MTT assay. The format is cell-based. The method in brief:
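RAW 264.7 mouse macrophages exposed to compound at 50 µM for 72 h. Viability read by MTT conversion to formazan, reported as percent inhibition.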

Data set [8] can be described thus: Inhibition of Mycobacterium tuberculosis DNA topoisomerase 1.

In the case of `Cc1ccc(S(=O)(=O)Nc2ccc(Nc3c4ccccc4nc4ccccc34)cc2)cc1`, the inhibition entry (with Escherichia coli; in data set [2]; in data set [3]; in data set [4]; in data set [6]) was “inactive” in each case. In data set [1], the MIC – broadly, the lowest concentration found to suppress growth – came out at 28.4 µM (≈ 12.5 µg/mL). In addition, the IC50 (usually the concentration at which inhibition is half-maximal) in [5] stood at 9.3 µM. In addition, the inhibition (usually the share of the control response that was lost under treatment) at 72 h, 50 µM in [7] was 28.4%.
With `O=[N+]([O-])c1ccc(S(=O)(=O)Nc2ccc(Nc3c4ccccc4nc4ccccc34)cc2)cc1`, the inhibition entry (with Escherichia coli; in data set [2]; in data set [3]; in data set [4]; in [6]) was “inactive” in each case. Besides, the MIC in [1] amounted to 24.6 µM (≈ 11.6 µg/mL). Further, in data set [5], the IC50 turned out to be 22.4 µM. Moreover, the inhibition at 72 h, 50 µM in [7] was found to be 34.1%.
In the case of `Cc1ccc(NC(=S)Nc2ccc(Nc3c4ccccc4nc4ccc(Cl)cc34)cc2)cc1`, the inhibition entry (with Escherichia coli; in data set [2]; in data set [3]; in [4]; in [6]) was “inactive” throughout. Further, the MIC in data set [1] was above 53.3 µM. Moreover, in data set [5], the IC50 was 33.9 µM. Moreover, the inhibition at 72 h, 50 µM in data set [7] came to 25.5%.
Turning to `Cc1ccc(NC(=O)Nc2ccc(Nc3c4ccccc4nc4ccc(C)cc34)cc2)cc1`, the inhibition result (in the data set with Escherichia coli; in [2]; in data set [3]; in data set [4]; in data set [6]) was “inactive” throughout. Besides, the MIC in [1] was found to be 57.8 µM (≈ 25 µg/mL). Further, the 50% inhibitory concentration (IC50) in data set [5] stood at 29.6 µM. Further, the inhibition at 72 h, 50 µM in [7] came to 43.1%.
In the case of `Cc1ccc2nc3ccccc3c(Nc3ccc(NC(=O)Nc4ccc([N+](=O)[O-])cc4)cc3)c2c1`, the inhibition result (in the data set on Escherichia coli; in [2]; in data set [3]; in data set [4]; in data set [6]) was “inactive” throughout. This compound returned an MIC in [1] of 13.5 µM (≈ 6.25 µg/mL). Further, in data set [5], the IC50 came to 7.4 µM. In [7], the inhibition at 72 h, 50 µM was found to be 33.9%.
In data set [8], `COc1cc(NS(C)(=O)=O)ccc1Nc1c2ccccc2nc2ccccc12` [AMSACRINE] showed an IC50 of 10 µM.
As for `O=[N+]([O-])c1ccc(NC(=S)Nc2ccc(Nc3c4ccccc4nc4ccc(Cl)cc34)cc2)cc1`, the inhibition result (in the data set on Escherichia coli; in [2]; in [3]; in data set [4]; in data set [6]) was “inactive” in each case. Moreover, the MIC in data set [1] is above 50 µM. The IC50 in data set [5] is 28.8 µM. For the same compound, the inhibition at 72 h, 50 µM in [7] was found to be 30.4%.
As for `O=S(=O)(Nc1ccc(Nc2c3ccccc3nc3ccccc23)cc1)c1ccc(Cl)cc1`, the inhibition result (with Escherichia coli; in [2]; in data set [3]; in data set [4]; in data set [6]) was “inactive” throughout. This compound also displayed an MIC in data set [1] of 27.2 µM (≈ 12.5 µg/mL). Also, in [5], the IC50 came out at 23.8 µM. For the same compound, the inhibition at 72 h, 50 µM in data set [7] is 34.2%.
Consider `Cc1ccc2nc3ccccc3c(Nc3ccc(NC(=S)Nc4ccccc4)cc3)c2c1`, for which the inhibition entry (with Escherichia coli; in data set [2]; in data set [3]; in [4]; in [6]) was “inactive” throughout. This compound registered an MIC in data set [1] of 7.2 µM (≈ 3.13 µg/mL). For the same compound, the IC50 in [5] stood at 6.3 µM. Further, the inhibition at 72 h, 50 µM in data set [7] worked out at 10.8%.
Consider `Cc1ccc2nc3ccccc3c(Nc3ccc(NS(=O)(=O)c4ccc([N+](=O)[O-])cc4)cc3)c2c1`, for which the inhibition result (in the data set on Escherichia coli; in data set [2]; in [3]; in data set [4]; in [6]) was “inactive” throughout. The MIC in data set [1] came out at 12.9 µM (≈ 6.25 µg/mL). Besides, in data set [5], the IC50 stood at 8.34 µM. In [7], the inhibition at 72 h, 50 µM worked out at 27%.
For `Cc1ccc(NC(=O)Nc2ccc(Nc3c4ccccc4nc4ccccc34)cc2)cc1`, the inhibition entry (in the data set with Escherichia coli; in [2]; in data set [3]; in [4]; in data set [6]) was “inactive” in each case. In data set [1], the MIC turned out to be 14.9 µM (≈ 6.25 µg/mL). In data set [5], the IC50 turned out to be 13.1 µM. In addition, in [7], the inhibition at 72 h, 50 µM was 18.4%.
Consider `O=C(Nc1ccc(Cl)cc1)Nc1ccc(Nc2c3ccccc3nc3ccccc23)cc1`, for which the inhibition entry (in the data set on Escherichia coli; in data set [2]; in data set [3]; in [4]; in [6]) was “inactive” in each case. This compound displayed an MIC in data set [1] of 28.5 µM (≈ 12.5 µg/mL). The IC50 in [5] turned out to be 10.4 µM. In addition, the inhibition at 72 h, 50 µM in data set [7] is 26.2%.
Consider `Cc1ccc(S(=O)(=O)Nc2ccc(Nc3c4ccccc4nc4ccc(Cl)cc34)cc2)cc1`, for which the inhibition entry (in the data set with Escherichia coli; in data set [2]; in [3]; in [4]; in data set [6]) was “inactive” each time. Also, the MIC in data set [1] is above 52.8 µM. Further, the IC50 in data set [5] was determined as 22.8 µM. The inhibition at 72 h, 50 µM in data set [7] stood at 38.5%.
As for `S=C(Nc1ccccc1)Nc1ccc(Nc2c3ccccc3nc3ccc(Cl)cc23)cc1`, the inhibition result (in the data set with Escherichia coli; in [2]; in [3]; in data set [4]; in [6]) was “inactive” each time. This compound gave a minimal inhibitory concentration (MIC) in data set [1] of 27.5 µM (≈ 12.5 µg/mL). The IC50 in data set [5] is 29.3 µM. In addition, the inhibition at 72 h, 50 µM in data set [7] turned out to be 11.7%.
`Cc1ccc2nc3ccccc3c(Nc3ccc(NC(=S)Nc4ccc(Cl)cc4)cc3)c2c1`: the inhibition entry (with Escherichia coli; in [2]; in [3]; in data set [4]; in data set [6]) was “inactive” each time. Besides, the MIC in data set [1] was 26.7 µM (≈ 12.5 µg/mL). Also, the IC50 in [5] is 11.2 µM. Further, the inhibition at 72 h, 50 µM in data set [7] was 26%.
Regarding `O=S(=O)(Nc1ccc(Nc2c3ccccc3nc3ccc(Cl)cc23)cc1)c1ccc(Cl)cc1`, the inhibition result (with Escherichia coli; in [2]; in data set [3]; in [4]; in data set [6]) was “inactive” throughout. In data set [1], this compound came in with an MIC of 25.1 µM (≈ 12.4 µg/mL). In data set [5], the IC50 was 12.4 µM. In data set [7], the inhibition at 72 h, 50 µM worked out at 14.2%.
With `Cc1ccc(NC(=O)Nc2ccc(Nc3c4ccccc4nc4ccc(Cl)cc34)cc2)cc1`, the inhibition result (with Escherichia coli; in data set [2]; in data set [3]; in data set [4]; in [6]) was “inactive” in each case. In [1], this compound returned an MIC of 13.8 µM (≈ 6.25 µg/mL). Also, the IC50 in data set [5] worked out at 12.5 µM. In addition, the inhibition at 72 h, 50 µM in data set [7] turned out to be 29.2%.
With `O=C(Nc1ccc(Nc2c3ccccc3nc3ccccc23)cc1)Nc1ccc([N+](=O)[O-])cc1`, the inhibition entry (in the data set on Escherichia coli; in data set [2]; in data set [3]; in data set [4]; in data set [6]) was “inactive” in each case. Also, the lowest concentration to inhibit growth in data set [1] (MIC) was 27.8 µM (≈ 12.5 µg/mL). In data set [5], the IC50 worked out at 26.8 µM. Also, in [7], the inhibition at 72 h, 50 µM was 19.2%.
With `O=[N+]([O-])c1ccc(NC(=S)Nc2ccc(Nc3c4ccccc4nc4ccccc34)cc2)cc1`, the inhibition entry (in the data set with Escherichia coli; in data set [2]; in data set [3]; in [4]; in [6]) was “inactive” throughout. The MIC in data set [1] was 13.4 µM (≈ 6.25 µg/mL). In data set [5], the concentration for half-maximal inhibition (IC50) turned out to be 13.1 µM. Besides, the inhibition at 72 h, 50 µM in data set [7] is 20.8%.
Regarding `S=C(Nc1ccc(Cl)cc1)Nc1ccc(Nc2c3ccccc3nc3ccc(Cl)cc23)cc1`, the inhibition result (with Escherichia coli; in [2]; in data set [3]; in data set [4]; in data set [6]) was “inactive” each time. In addition, the MIC in [1] was above 51.1 µM. Besides, in data set [5], the IC50 worked out at 31.5 µM. For the same compound, in data set [7], the inhibition at 72 h, 50 µM stood at 6.7%.
Consider `O=[N+]([O-])c1ccc(S(=O)(=O)Nc2ccc(Nc3c4ccccc4nc4ccc(Cl)cc34)cc2)cc1`, for which the inhibition result (with Escherichia coli; in data set [2]; in data set [3]; in data set [4]; in [6]) was “inactive” each time. For the same compound, the MIC in [1] is 24.8 µM (≈ 12.5 µg/mL). The IC50 in data set [5] is 8.1 µM. Moreover, in data set [7], the inhibition at 72 h, 50 µM came to 30.4%.
